One assay has as its system Jurkat. As to the kind of experiment: Antiproliferative activity against human Jurkat cells at 45 uM. The class given is functional, cell-based. An outline of the steps:
(§1)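 Proliferation of human cancer cell lines HCT-15 (colon) and Jurkat (T-cell lymphoma) was tested at a single concentration of 45 μM per compound.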

Assay [1] concerns the target T1, Tyrosine-protein phosphatase non-receptor type 1 (Homo sapiens) (UniProt P18031).
T1 sequence (whole entry): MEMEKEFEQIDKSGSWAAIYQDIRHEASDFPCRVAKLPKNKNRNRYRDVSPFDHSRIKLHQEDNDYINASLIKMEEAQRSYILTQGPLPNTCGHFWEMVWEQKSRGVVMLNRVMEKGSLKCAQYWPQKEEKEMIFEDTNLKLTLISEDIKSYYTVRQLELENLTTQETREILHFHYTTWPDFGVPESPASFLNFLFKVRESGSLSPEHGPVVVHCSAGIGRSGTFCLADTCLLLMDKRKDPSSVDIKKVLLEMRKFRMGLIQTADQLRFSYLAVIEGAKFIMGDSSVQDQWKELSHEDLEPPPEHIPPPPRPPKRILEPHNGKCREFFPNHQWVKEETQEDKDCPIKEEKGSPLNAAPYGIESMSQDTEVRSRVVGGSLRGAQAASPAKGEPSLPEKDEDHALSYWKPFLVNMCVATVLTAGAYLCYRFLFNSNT
As to the kind of experiment: Inhibition of PTP1B (unknown origin) at 35 to 40 uM.

The subject of the next assay is HCT-15. Nature of the assay: Antiproliferative activity against human HCT15 cells at 45 uM. It is filed as functional, cell-based. An outline of the steps: as §1
In assay [2] the target is T2, Tyrosine-protein phosphatase non-receptor type 1 (Homo sapiens, UniProt P18031).
T2 sequence (P18031 whole entry): T1 sequence (whole entry)
Nature of the assay: Inhibition of PTP1B (unknown origin).

Each structure is given as a SMILES string. Activity calls are given as the source filed them. The calls are words filed in the database; no cut-off is given here.

We go through four molecules from ChEMBL document CHEMBL2346617, “Euryspongins A-C, three new unique sesquiterpenes from a marine sponge Euryspongia sp” (Bioorg Med Chem Lett, 2013).

For the molecule `CC1=C[C@@H]2CC(C)(C)[C@H]1C[C@H](O)C1=CC(=O)O[C@@H]12` (relative stereo), the inhibition result (with Jurkat; in assay [1]; in the assay on HCT-15) was “inactive” in each case.

Take `CC1=C[C@@H]2CC(C)(C)[C@H]1C[C@H](O)c1ccoc12` (relative stereo): the inhibition entry (in the assay on Jurkat; in assay [1]; with HCT-15) was “inactive” each time.

`CO[C@]12OC(=O)C=C1[C@@H](O)C[C@H]1C(C)=C[C@@H]2CC1(C)C` (relative stereo): the inhibition result (in the assay with Jurkat; in assay [1]; in the assay with HCT-15) was “inactive” each time.

For orientation: IC50 means the concentration that inhibits the measured activity by half. Lower therefore signals inhibition by little substance. Take `CC1=C[C@@H]2CC(C)(C)[C@H]1/C=C\c1ccoc12` (relative stereo) [REL-DEHYDROEURYSPONGIN A]: the inhibition entry in the assay on Jurkat and with HCT-15 was “inactive” throughout. The molecule further had a half-maximal inhibitory concentration (IC50) in assay [2] of 3.6 µM.
